ChEMBL document CHEMBL5230083, “Novel 2, 5-diketopiperazine derivatives as potent selective histone deacetylase 6 inhibitors: Rational design, synthesis and antiproliferative activity” (Eur J Med Chem, 2020)
pIC50: −log10 of the molar value. Activity calls are given as the source filed them. No cut-off for these calls is given here.

Legend:
[1] = molecular target: Histone deacetylase 3 (Homo sapiens) (UniProt O15379); experiment: Inhibition of HDAC3 (unknown origin) using Fluor de lys as substrate by fluorescence based analysis
Outline: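 Fluor de Lys fluorogenic substrate/developer activity assay, run by a contract lab. […] Experiments were run in duplicate.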

[2] = molecular target: Histone deacetylase 4 (Homo sapiens, UniProt P56524); experiment: Inhibition of HDAC4 (unknown origin) using Fluor de lys as substrate by fluorescence based analysis
[3] = system: MDA-MB-468; experiment: Antiproliferative activity against human MDA-MB-468 cells assessed as cell growth at 10 uM incubated for 48 hrs by SRB assay relative to control; type: functional; conditions: read-out: Activity
Outline: (§1)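 Single-concentration screen at 10 μM run by NCI on its NCI-60 human tumour panel (blood, lung, colon, CNS, melanoma, ovary, kidney, prostate, breast), following the NCI-60 published methodology. Read-out is growth percent relative to untreated cells.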

[4] = system: HCC 2998; experiment: Antiproliferative activity against human HCC 2998 cells assessed as cell growth at 10 uM incubated for 48 hrs by SRB assay relative to control; type: functional; conditions: read-out: Activity; outline: as §1
[5] = molecular target: Histone deacetylase 5 (Homo sapiens, UniProt Q9UQL6); experiment: Inhibition of HDAC5 (unknown origin) using Fluor de lys as substrate by fluorescence based analysis
[6] = molecular target: Histone deacetylase 11 (Homo sapiens, UniProt Q96DB2); experiment: Inhibition of HDAC11 (unknown origin) using Fluor de lys as substrate by fluorescence based analysis
[7] = system: LOX IMVI; experiment: Antiproliferative activity against human LOX IMVI cells assessed as cell growth at 10 uM incubated for 48 hrs by SRB assay relative to control; type: functional; conditions: read-out: Activity; outline: as §1
[8] = system: U-251; experiment: Antiproliferative activity against human U-251 cells assessed as cell growth at 10 uM incubated for 48 hrs by SRB assay relative to control; type: functional; conditions: read-out: Activity
Outline: (§2)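 NCI-60 single-dose screen: compounds tested at 10 μM, and growth percent of each cell line calculated. The full method follows the NCI DTP protocol.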

[9] = system: A549; experiment: Antiproliferative activity against human A549 cells assessed as cell growth at 10 uM incubated for 48 hrs by SRB assay relative to control; type: functional; conditions: read-out: Activity; outline: as §1
[10] = system: SNB-19; experiment: Antiproliferative activity against human SNB-19 cells assessed as cell growth at 10 uM incubated for 48 hrs by SRB assay relative to control; type: functional; conditions: read-out: Activity; outline: as §2
[11] = molecular target: Histone deacetylase 9 (Homo sapiens, UniProt Q9UKV0); experiment: Inhibition of HDAC9 (unknown origin) using Fluor de lys as substrate by fluorescence based analysis
[12] = system: NCI-H322M; experiment: Antiproliferative activity against human NCI-H322M cells assessed as cell growth at 10 uM incubated for 48 hrs by SRB assay relative to control; type: functional; conditions: read-out: Activity; outline: as §1
[13] = system: NCI-H226; experiment: Antiproliferative activity against human NCI-H226 cells assessed as cell growth at 10 uM incubated for 48 hrs by SRB assay relative to control; type: functional; conditions: read-out: Activity; outline: as §1
[14] = molecular target: Polyamine deacetylase HDAC10 (Homo sapiens, UniProt Q969S8); experiment: Inhibition of HDAC10 (unknown origin) incubated for 1 hr by TR-FRET analysis
[15] = molecular target: Protein deacetylase HDAC6 (Homo sapiens) (UniProt Q9UBN7); experiment: Inhibition of HDAC6 in human HCT-116 cells assessed as increase in acetylated alpha-tubulin level incubated for 24 hrs by Western blot analysis; type: cell-based; conditions: dose 0.1-10 µM
Outline: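 HCT116 cells were seeded overnight, then treated at 0.1, 1 and 10 μM for 24 h. Cells were lysed with protein extraction reagent plus EDTA-free protease inhibitors. 30 µg protein per sample was resolved by SDS-PAGE and blotted to nitrocellulose. Ac-α-tubulin and Ac-H3 were probed and detected by ECL.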

[16] = species: Homo sapiens; experiment: Selectivity index, ratio of IC50 for inhibition of HDAC8 (unknown origin) to IC50 for inhibition of HDAC6 (unknown origin)
Outline: (§3)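 Ratio of IC50 values, each from a Fluor de Lys fluorogenic HDAC assay run in duplicate.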

[17] = system: A549; experiment: Antiproliferative activity against human A549 cells assessed as inhibition of cell growth incubated for 72 hrs by alamar blue assay; type: functional, cell-based; conditions: A549, 72 h
Outline: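 Cells grown in IMDM with 20% FBS and penicillin/streptomycin at 37 °C, 5% CO2. Compound added to plated cells for 72 h. Alamar blue (1 mM solution) then added for 5–6 h, and fluorescence read at 530/590 nm. IC50 derived for single-agent treatment.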

[18] = system: OVCAR-4; experiment: Antiproliferative activity against human OVCAR-4 cells assessed as cell growth at 10 uM incubated for 48 hrs by SRB assay relative to control; type: functional; conditions: read-out: Activity; outline: as §1
[19] = Microsomal stability in human liver microsomes assessed as half life at 0.5 uM prewarmed for 5 mins followed by NADPH addition and measured for 90 mins by LC-MS/MS analysis; type: ADME, Microsome; conditions: time 95 min
Outline: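 Incubation held 0.8 mg/mL human liver microsomes, MgCl2, potassium phosphate buffer pH 7.4 and 0.5 μM compound. After 5 min prewarming at 37 °C, NADPH started the reaction.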

[20] = system: A549; experiment: Antiproliferative activity against human A549 cells assessed as inhibition of cell growth incubated for 72 hrs in presence of adriamycin by alamar blue assay; type: functional, cell-based; conditions: A549, 72 h
Outline: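 Alamar blue assay in IMDM/20% FBS at 37 °C, 5% CO2. Cells were exposed to the two agents together for 72 h, with 5–6 h Alamar blue and fluorescence at 530/590 nm. IC50 in combination was determined. CI50 = IC50Ac/IC50As + IC50Bc/IC50Bs, comparing combination with single-agent IC50s.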

[21] = system: A549; experiment: Synergistic antiproliferative activity against human A549 cells assessed as combination index incubated for 72 hrs presence of adriamycin by alamar blue assay; type: functional
[22] = species: Homo sapiens; experiment: Selectivity index, ratio of IC50 for inhibition of HDAC1 (unknown origin) to IC50 for inhibition of HDAC6 (unknown origin); outline: as §3

Histone deacetylase 4, sequence (P56524 whole entry): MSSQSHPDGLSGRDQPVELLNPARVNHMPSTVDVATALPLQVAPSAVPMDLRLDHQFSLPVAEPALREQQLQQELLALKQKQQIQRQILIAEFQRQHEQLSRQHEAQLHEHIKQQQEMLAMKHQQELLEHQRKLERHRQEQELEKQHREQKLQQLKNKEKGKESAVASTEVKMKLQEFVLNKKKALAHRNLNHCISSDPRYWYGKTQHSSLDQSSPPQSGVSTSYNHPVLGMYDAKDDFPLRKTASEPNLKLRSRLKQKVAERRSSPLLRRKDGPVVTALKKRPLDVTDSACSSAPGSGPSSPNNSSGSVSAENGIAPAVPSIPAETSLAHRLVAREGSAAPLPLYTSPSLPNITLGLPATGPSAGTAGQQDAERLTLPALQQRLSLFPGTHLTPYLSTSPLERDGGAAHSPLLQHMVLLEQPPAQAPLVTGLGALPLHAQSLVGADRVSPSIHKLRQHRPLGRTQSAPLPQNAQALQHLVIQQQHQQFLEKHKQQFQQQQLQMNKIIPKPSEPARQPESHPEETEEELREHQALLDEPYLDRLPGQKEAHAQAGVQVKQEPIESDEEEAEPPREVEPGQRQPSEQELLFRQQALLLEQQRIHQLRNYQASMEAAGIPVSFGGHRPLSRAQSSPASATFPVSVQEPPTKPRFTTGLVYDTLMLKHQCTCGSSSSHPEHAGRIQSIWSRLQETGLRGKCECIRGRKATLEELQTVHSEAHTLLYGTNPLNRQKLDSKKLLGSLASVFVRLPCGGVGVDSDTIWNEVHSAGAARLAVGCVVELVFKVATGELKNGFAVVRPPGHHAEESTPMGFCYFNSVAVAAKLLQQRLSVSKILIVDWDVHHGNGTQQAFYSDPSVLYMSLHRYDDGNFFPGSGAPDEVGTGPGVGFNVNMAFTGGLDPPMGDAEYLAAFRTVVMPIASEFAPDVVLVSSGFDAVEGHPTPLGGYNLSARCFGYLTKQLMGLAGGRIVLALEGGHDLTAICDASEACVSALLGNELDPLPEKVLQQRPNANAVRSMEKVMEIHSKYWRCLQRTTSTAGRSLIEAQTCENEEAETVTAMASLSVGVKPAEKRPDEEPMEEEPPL
Polyamine deacetylase HDAC10, sequence (Q969S8 whole entry): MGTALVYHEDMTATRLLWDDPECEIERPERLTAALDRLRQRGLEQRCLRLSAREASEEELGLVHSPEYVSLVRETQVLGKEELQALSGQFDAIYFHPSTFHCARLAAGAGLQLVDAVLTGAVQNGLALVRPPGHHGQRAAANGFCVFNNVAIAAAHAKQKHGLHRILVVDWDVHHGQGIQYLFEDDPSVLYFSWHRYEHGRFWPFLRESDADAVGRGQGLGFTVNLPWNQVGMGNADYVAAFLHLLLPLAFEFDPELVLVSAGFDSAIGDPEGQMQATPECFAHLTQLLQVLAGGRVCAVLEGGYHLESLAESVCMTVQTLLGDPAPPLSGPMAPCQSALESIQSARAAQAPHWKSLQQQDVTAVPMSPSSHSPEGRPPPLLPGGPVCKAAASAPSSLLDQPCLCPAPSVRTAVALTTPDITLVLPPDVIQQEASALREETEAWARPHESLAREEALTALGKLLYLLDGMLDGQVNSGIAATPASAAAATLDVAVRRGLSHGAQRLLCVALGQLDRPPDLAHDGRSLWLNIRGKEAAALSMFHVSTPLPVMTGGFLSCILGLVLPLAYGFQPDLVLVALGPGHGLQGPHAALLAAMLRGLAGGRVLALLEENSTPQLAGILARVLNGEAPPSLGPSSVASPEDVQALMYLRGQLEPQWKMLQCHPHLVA
Protein deacetylase HDAC6 (Homo sapiens), sequence (Q9UBN7 whole entry): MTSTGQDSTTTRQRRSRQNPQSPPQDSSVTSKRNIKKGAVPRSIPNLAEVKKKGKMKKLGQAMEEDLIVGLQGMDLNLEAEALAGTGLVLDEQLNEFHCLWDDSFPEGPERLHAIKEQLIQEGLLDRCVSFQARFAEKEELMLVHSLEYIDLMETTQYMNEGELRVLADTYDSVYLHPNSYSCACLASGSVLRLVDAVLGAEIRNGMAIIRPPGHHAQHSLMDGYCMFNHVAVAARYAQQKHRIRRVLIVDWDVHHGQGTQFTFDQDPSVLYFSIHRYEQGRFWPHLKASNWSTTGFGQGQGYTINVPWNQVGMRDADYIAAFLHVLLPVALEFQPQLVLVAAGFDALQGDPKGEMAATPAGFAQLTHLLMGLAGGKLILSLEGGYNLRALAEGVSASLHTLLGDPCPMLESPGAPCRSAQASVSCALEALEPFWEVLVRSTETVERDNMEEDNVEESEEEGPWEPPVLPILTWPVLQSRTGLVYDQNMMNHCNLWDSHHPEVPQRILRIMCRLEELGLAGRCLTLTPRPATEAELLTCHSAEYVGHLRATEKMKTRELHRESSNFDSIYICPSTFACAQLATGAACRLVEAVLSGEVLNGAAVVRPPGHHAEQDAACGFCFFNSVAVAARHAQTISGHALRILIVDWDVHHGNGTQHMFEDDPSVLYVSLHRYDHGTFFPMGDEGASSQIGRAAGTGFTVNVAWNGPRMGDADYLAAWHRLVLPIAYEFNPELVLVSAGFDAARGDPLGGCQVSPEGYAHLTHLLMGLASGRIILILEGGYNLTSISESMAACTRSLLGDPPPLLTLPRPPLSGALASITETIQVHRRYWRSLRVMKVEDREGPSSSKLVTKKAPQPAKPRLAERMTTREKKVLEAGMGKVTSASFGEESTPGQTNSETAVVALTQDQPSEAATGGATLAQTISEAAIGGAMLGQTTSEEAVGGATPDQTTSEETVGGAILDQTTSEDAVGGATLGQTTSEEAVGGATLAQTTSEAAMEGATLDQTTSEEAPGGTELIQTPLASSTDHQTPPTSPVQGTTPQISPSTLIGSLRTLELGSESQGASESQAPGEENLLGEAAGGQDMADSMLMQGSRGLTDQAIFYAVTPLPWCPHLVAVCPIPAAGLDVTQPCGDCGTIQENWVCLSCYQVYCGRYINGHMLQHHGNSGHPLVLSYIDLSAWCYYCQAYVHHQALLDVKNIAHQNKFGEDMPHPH
Histone deacetylase 9, sequence (Q9UKV0 whole entry): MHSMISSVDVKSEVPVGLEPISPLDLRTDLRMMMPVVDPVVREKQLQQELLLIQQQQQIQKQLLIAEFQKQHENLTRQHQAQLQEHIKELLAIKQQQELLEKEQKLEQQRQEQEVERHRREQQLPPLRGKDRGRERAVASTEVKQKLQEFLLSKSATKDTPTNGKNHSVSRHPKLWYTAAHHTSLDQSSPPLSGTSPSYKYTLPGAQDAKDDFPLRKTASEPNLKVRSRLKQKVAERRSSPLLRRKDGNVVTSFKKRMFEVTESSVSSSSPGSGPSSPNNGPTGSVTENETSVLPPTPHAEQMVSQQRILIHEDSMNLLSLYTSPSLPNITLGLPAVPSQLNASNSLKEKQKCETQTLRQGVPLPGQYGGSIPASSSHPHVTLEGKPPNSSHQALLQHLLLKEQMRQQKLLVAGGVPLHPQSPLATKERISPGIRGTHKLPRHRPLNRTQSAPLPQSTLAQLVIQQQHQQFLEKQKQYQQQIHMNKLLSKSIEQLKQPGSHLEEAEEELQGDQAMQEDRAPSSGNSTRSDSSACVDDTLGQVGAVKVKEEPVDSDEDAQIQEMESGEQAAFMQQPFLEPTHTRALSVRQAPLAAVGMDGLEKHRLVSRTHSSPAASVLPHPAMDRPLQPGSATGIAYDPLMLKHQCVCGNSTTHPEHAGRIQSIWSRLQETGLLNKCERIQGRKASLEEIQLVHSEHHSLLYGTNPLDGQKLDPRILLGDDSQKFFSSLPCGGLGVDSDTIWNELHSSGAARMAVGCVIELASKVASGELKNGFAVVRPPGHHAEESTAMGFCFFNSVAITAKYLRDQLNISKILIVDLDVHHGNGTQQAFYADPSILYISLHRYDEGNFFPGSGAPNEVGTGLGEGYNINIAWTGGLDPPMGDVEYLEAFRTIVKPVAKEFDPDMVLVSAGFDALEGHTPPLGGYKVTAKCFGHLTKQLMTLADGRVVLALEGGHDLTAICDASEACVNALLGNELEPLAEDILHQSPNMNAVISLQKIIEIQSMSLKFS
Histone deacetylase 3 (Homo sapiens), sequence (O15379 whole entry): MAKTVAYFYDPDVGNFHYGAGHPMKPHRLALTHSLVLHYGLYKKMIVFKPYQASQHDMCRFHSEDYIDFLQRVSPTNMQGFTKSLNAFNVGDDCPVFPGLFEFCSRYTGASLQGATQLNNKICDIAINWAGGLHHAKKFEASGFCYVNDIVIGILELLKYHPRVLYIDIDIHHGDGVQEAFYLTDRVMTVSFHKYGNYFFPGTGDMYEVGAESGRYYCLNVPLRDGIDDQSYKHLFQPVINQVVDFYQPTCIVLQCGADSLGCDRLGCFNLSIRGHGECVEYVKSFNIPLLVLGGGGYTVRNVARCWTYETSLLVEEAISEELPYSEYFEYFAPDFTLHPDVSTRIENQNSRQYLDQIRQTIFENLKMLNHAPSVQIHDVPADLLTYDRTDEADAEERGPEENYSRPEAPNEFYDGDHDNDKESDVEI
Histone deacetylase 11, sequence (Q96DB2 whole entry): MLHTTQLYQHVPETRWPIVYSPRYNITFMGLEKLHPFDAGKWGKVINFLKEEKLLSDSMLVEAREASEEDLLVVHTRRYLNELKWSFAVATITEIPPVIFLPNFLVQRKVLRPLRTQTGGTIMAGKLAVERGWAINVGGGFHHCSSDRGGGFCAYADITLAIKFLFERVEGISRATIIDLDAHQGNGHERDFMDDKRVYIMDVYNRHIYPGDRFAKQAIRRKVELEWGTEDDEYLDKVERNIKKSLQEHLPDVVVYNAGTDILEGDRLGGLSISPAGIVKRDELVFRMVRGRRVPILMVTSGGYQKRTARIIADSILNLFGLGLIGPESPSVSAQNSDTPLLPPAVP

With O=C1CN(Cc2ccc(C(=O)NO)cc2)C(=O)[C@@H](Cc2c[nH]c3ccccc23)N1 the inhibition [1] was “inactive”, the pIC50 [2] was 5.25 and the growth at 10 µM [3] was 107%. It also gave a growth at 10 µM [4] of 103%, a pIC50 [5] of 5.36 and a pIC50 [6] of 5.74. It also gave a growth at 10 µM [7] of 106%, a growth at 10 µM [8] of 96.7% and a growth at 10 µM [9] of 96.6%. For the same compound, the growth at 10 µM [10] was 96.8%, the pIC50 [11] was 5.59 and the growth at 10 µM [12] was 99.1%. The growth at 10 µM [13] was 97.6%, the pIC50 [14] was 6.98 and the inhibition [15] was “Dose-Dependent Effect”.
Compound O=C(NO)c1ccc(CN2CC(=O)N(Cc3ccccc3)[C@H](Cc3ccccc3)C2=O)cc1 has a Ratio IC50 [16] of 15, a growth at 10 µM [3] of 79.9% and a growth at 10 µM [4] of 85.9%. For the same compound, the pIC50 [17] was 4.00, the growth at 10 µM [18] was 66.5% and the half-life at 0.5 µM [19] was 9.7 h. It also gave a growth at 10 µM [7] of 93.2%, a growth at 10 µM [8] of 81.3% and a growth at 10 µM [9] of 95.1%. It also gave a growth at 10 µM [10] of 85.4%, a growth at 10 µM [12] of 89.5% and a pIC50 [20] of 5.09. For the same compound, the CI [21] was 0.676 and the Ratio IC50 [22] was 981.
